In ChEMBL document CHEMBL1130340, “Semisynthetic derivatives of purpuromycin as potential topical agents for vaginal infections” (1997):
≈ marks a conversion by molar mass, not a printed value.

Assays:
Type in all cases: functional
Bacteroides fragilis = assay: In vitro antimicrobial activity against Bacteroides fragilis ATCC 25285
Procedure, shortened: (§1)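 Anaerobe MIC by broth microdilution in Wilkins-Chalgren broth; inoculum 5 × 10^5 cfu/mL; 37 °C.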

Staphylococcus aureus [1] = assay: In viro antimicrobial activity against Staphylococcus aureus L165 10 x e+6 cfu/ml
Procedure, shortened: (§2)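 Broth microdilution MIC against S. aureus L165 in Iso-Sensitest broth, 37 °C, 20–24 h.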

Streptococcus pneumoniae = assay: In vitro antimicrobial activity against Streptococcus pneumoniae L44
Procedure, shortened: (§3)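 Streptococci: broth microdilution MIC in Todd Hewitt broth; inoculum about 10^4 cfu/mL; 37 °C, 20–24 h.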

Proteus vulgaris = assay: In vitro antimicrobial activity against Proteus vulgaris ATCC881
Procedure, shortened: (§4)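 Broth microdilution MIC in Oxoid Iso-Sensitest broth; inoculum about 10^4 cfu/mL; 37 °C for 20–24 h.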

Haemophilus influenzae = assay: In vitro antimicrobial activity against Haemophilus influenza ATCC 19418
Procedure, shortened: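 Broth microdilution MIC in Brain Heart Infusion broth plus 1% (v/v) supplement C; inoculum about 10^4 cfu/mL; 37 °C.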

Streptococcus pyogenes = assay: In vitro antimicrobial activity against Streptococcus pyogenes L49; procedure, shortened: as §3
Enterococcus faecalis = assay: In vitro antimicrobial activity against Enterococcus faecalis ATCC 7080; procedure, shortened: as §4
Neisseria gonorrhoeae = assay: In vitro antimicrobial activity against Neisseria gonorrhoeae L997
Procedure, shortened: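 Broth microdilution MIC in GC Base broth plus 1% (v/v) IsoVitaleX; inoculum about 10^4 cfu/mL; 37 °C.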

[2] = system: Staphylococcus epidermidis; assay: In vitro antimicrobial activity against Staphylococcus epidermidis ATCC 12228; procedure, shortened: as §4
Staphylococcus aureus [3] = assay: In vitro antimicrobial activity against Staphylococcus aureus L1 65 30% bovine serum; procedure, shortened: as §2
Escherichia coli = assay: In vitro antimicrobial activity against Escherichia coli L47; procedure, shortened: as §4
Staphylococcus aureus [4] = assay: In vitro antimicrobial activity against Staphylococcus aureus L165; procedure, shortened: as §4
Candida albicans [5] = assay: In vitro antimicrobial activity against Candida albicans L145
Procedure, shortened: (§5)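 Candida: broth microdilution MIC in phosphate-buffered Yeast Nitrogen Base broth with glucose (1% w/v) and L-asparagine (0.15% w/v); inoculum about 10^4 cfu/mL; 37 °C, 20–24 h.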

Pseudomonas aeruginosa = assay: In vitro antimicrobial activity against Pseudomonas aeruginosa ATCC 10145; procedure, shortened: as §4
[6] = system: Staphylococcus haemolyticus; assay: In vitro antimicrobial activity against Staphylococcus haemolyticus L602; procedure, shortened: as §4
Cutibacterium acnes = assay: In vitro antimicrobial activity against Propionibacterium acnes ATCC 6919; procedure, shortened: as §1
Staphylococcus aureus [7] = assay: In vitro antimicrobial activity against Staphylococcus aureus L165 30% bovine serum; procedure, shortened: as §2
Candida tropicalis = assay: In vitro antimicrobial activity against Candida tropicalis (2); procedure, shortened: as §5
Gardnerella vaginalis [8] = assay: In vitro antimicrobial activity against Gardnerella vaginalis (MIC50)
Procedure, shortened: (§6)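 Agar dilution MIC in Casman medium with 5% (v/v) whole and 0.15% (v/v) lysed rabbit blood; inoculum about 10^5 cfu; 48 h at 37 °C under N2-CO2-H2 (80:10:10).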

Candida [9] = assay: Minimum inhibition concentration for 90% inhibition against Candida species; procedure, shortened: as §5
Trichomonas vaginalis [10] = assay: In vitro antimicrobial activity against Trichomonas vaginalis
Procedure, shortened: (§7)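 Broth microdilution in Trichomonas Culture Medium Base plus 10% horse serum; about 10^5 cells/mL; 48 h at 37 °C under N2-CO2-H2; MIC read by microscopy for viable (motile) protozoa.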

Candida [11] = assay: Minimum inhibition concentration for 50% inhibition against Candida species; procedure, shortened: as §5
Gardnerella vaginalis [12] = assay: In vitro antimicrobial activity against Gardnerella vaginalis (MIC90); procedure, shortened: as §6
Candida albicans [13] = assay: In vitro antimicrobial activity against Candida albicans (24); procedure, shortened: as §5
Nakaseomyces glabratus = assay: In vitro antimicrobial activity against Candida glabrata (1)1; procedure, shortened: as §5
Trichomonas vaginalis [14] = assay: Antimicrobial activity against Trichomonas vaginalis; procedure, shortened: as §7

Structure (SMILES)	MIC (Bacteroides fragilis) [µg/mL]	MIC (Staphylococcus aureus [1]) [µg/mL]	MIC (Streptococcus pneumoniae) [µg/mL]	MIC (Proteus vulgaris) [µg/mL]	MIC (Haemophilus influenzae) [µg/mL]	MIC (Streptococcus pyogenes) [µg/mL]	MIC (Enterococcus faecalis) [µg/mL]	MIC (Neisseria gonorrhoeae) [µg/mL]	MIC [2] [µg/mL]	MIC (Staphylococcus aureus [3]) [µg/mL]	MIC (Escherichia coli) [µg/mL]	MIC (Staphylococcus aureus [4]) [µg/mL]	MIC (Candida albicans [5]) [µg/mL]	MIC (Pseudomonas aeruginosa) [µg/mL]	MIC [6] [µg/mL]	MIC (Cutibacterium acnes) [µg/mL]	other results
CCCNc1cc(O)c2c(c1O)C(=O)C1=C(CC3(CC(O)c4cc5cc(C(=O)OC)oc(=O)c5c(O)c4O3)O1)C2=O (configuration not stated)	0.03 (≈ 0.0531 µM)	0.03 (≈ 0.0531 µM)	0.03 (≈ 0.0531 µM)	> 128	0.13 (≈ 0.23 µM)	0.13 (≈ 0.23 µM)	0.06 (≈ 0.106 µM)	0.06 (≈ 0.106 µM)	0.016 (≈ 0.0283 µM)	2 (≈ 3.54 µM)	> 128	0.03 (≈ 0.0531 µM)	> 128	> 128	0.06 (≈ 0.106 µM)		
COC(=O)c1cc2cc3c(c(O)c2c(=O)o1)OC1(CC2=C(O1)C(=O)c1c(O)c(NCC#N)cc(O)c1C2=O)CC3O (configuration not stated)	0.5 (≈ 0.889 µM)	0.13 (≈ 0.231 µM)	0.03 (≈ 0.0533 µM)	> 128	0.13 (≈ 0.231 µM)	0.13 (≈ 0.231 µM)	0.13 (≈ 0.231 µM)	0.06 (≈ 0.107 µM)	0.13 (≈ 0.231 µM)	2 (≈ 3.56 µM)	> 128	0.13 (≈ 0.231 µM)	> 128	> 128	0.13 (≈ 0.231 µM)	0.016 (≈ 0.0284 µM)	
COC(=O)c1cc2cc3c(c(O)c2c(=O)o1)OC1(CC2=C(O1)C(=O)c1c(O)c(NCCN)cc(O)c1C2=O)CC3O (configuration not stated)	> 128	1 (≈ 1.77 µM)	1 (≈ 1.77 µM)	> 128	32 (≈ 56.5 µM)	2 (≈ 3.53 µM)	2 (≈ 3.53 µM)	64 (≈ 113 µM)	1 (≈ 1.77 µM)	8 (≈ 14.1 µM)	> 128	1 (≈ 1.77 µM)	> 128	> 128	1 (≈ 1.77 µM)	0.5 (≈ 0.883 µM)	
COC(=O)c1cc2cc3c(c(O)c2c(=O)o1)OC1(CC2=C(O1)C(=O)c1c(O)c(NCc4ccccc4)cc(O)c1C2=O)CC3O (configuration not stated)		1 (≈ 1.63 µM)	0.06 (≈ 0.0978 µM)	> 128	2 (≈ 3.26 µM)	1 (≈ 1.63 µM)	4 (≈ 6.52 µM)	0.25 (≈ 0.407 µM)	0.13 (≈ 0.212 µM)		> 128	0.5 (≈ 0.815 µM)	> 128	> 128	0.13 (≈ 0.212 µM)		MIC (Staphylococcus aureus [7]): 32 µg/mL (≈ 52.2 µM)
COC(=O)c1cc2cc3c(c(O)c2c(=O)o1)OC1(CC2=C(O1)C(=O)c1c(O)c(NCC(F)(F)F)cc(O)c1C2=O)CC3O (configuration not stated)	0.06 (≈ 0.0991 µM)	0.03 (≈ 0.0496 µM)	0.06 (≈ 0.0991 µM)	> 128	0.06 (≈ 0.0991 µM)	0.13 (≈ 0.215 µM)	0.03 (≈ 0.0496 µM)	0.06 (≈ 0.0991 µM)	0.016 (≈ 0.0264 µM)	2 (≈ 3.3 µM)	> 128	0.016 (≈ 0.0264 µM)	8 (≈ 13.2 µM)	> 128	0.016 (≈ 0.0264 µM)	0.008 (≈ 0.0132 µM)	
COC(=O)c1cc2cc3c(c(O)c2c(=O)o1)OC1(CC2=C(O1)C(=O)c1c(O)c(NCCNC(=O)OC(C)(C)C)cc(O)c1C2=O)CC3O (configuration not stated)	0.5 (≈ 0.75 µM)	0.13 (≈ 0.195 µM)	0.06 (≈ 0.09 µM)	> 128	1 (≈ 1.5 µM)	0.13 (≈ 0.195 µM)	0.13 (≈ 0.195 µM)	0.13 (≈ 0.195 µM)	0.06 (≈ 0.09 µM)	2 (≈ 3 µM)	> 128	0.13 (≈ 0.195 µM)	> 128	> 128	0.06 (≈ 0.09 µM)	0.016 (≈ 0.024 µM)	
CNc1cc(O)c2c(c1O)C(=O)C1=C(CC3(CC(O)c4cc5cc(C(=O)OC)oc(=O)c5c(O)c4O3)O1)C2=O (configuration not stated)	0.03 (≈ 0.0558 µM)	0.06 (≈ 0.112 µM)	0.016 (≈ 0.0298 µM)	> 128	0.13 (≈ 0.242 µM)	0.03 (≈ 0.0558 µM)	0.03 (≈ 0.0558 µM)	0.06 (≈ 0.112 µM)	0.008 (≈ 0.0149 µM)	0.25 (≈ 0.465 µM)	> 128	0.016 (≈ 0.0298 µM)	2 (≈ 3.72 µM)	> 128	0.016 (≈ 0.0298 µM)	0.008 (≈ 0.0149 µM)	MIC (Candida tropicalis): 64 µg/mL (≈ 119 µM); MIC50 (Gardnerella vaginalis [8]): 1 µg/mL (≈ 1.86 µM); MIC90 (Candida [9]): 2 µg/mL (≈ 3.72 µM); MIC (Trichomonas vaginalis [10]): 1 µg/mL (≈ 1.86 µM); MIC50 (Candida [11]): 2 µg/mL (≈ 3.72 µM); MIC90 (Gardnerella vaginalis [12]): 2 µg/mL (≈ 3.72 µM); MIC (Candida albicans [13]): 0.25 µg/mL (≈ 0.465 µM); MIC (Nakaseomyces glabratus): 128 µg/mL (≈ 238 µM)
CCNc1cc(O)c2c(c1O)C(=O)C1=C(CC3(CC(O)c4cc5cc(C(=O)OC)oc(=O)c5c(O)c4O3)O1)C2=O (configuration not stated)	0.06 (≈ 0.109 µM)	0.06 (≈ 0.109 µM)	0.06 (≈ 0.109 µM)	> 128	0.06 (≈ 0.109 µM)	0.06 (≈ 0.109 µM)	0.06 (≈ 0.109 µM)	0.06 (≈ 0.109 µM)	0.06 (≈ 0.109 µM)	1 (≈ 1.81 µM)	> 128	0.06 (≈ 0.109 µM)	2 (≈ 3.63 µM)	> 128	0.06 (≈ 0.109 µM)	0.06 (≈ 0.109 µM)	MIC (Candida tropicalis): 64 µg/mL (≈ 116 µM); MIC50 (Gardnerella vaginalis [8]): 2 µg/mL (≈ 3.63 µM); MIC90 (Candida [9]): 4 µg/mL (≈ 7.25 µM); MIC (Trichomonas vaginalis [10]): 8 µg/mL (≈ 14.5 µM); MIC50 (Candida [11]): 2 µg/mL (≈ 3.63 µM); MIC90 (Gardnerella vaginalis [12]): 2 µg/mL (≈ 3.63 µM); MIC (Candida albicans [13]): 0.25 µg/mL (≈ 0.453 µM); MIC (Nakaseomyces glabratus): 32 µg/mL (≈ 58 µM)
Cc1ncc([N+](=O)[O-])n1CCO [METRONIDAZOLE]																	MIC (Trichomonas vaginalis [14]): 0.25 µg/mL (≈ 1.46 µM)
